Data reported in ChEMBL document CHEMBL4007443, “Discovery of Potent Human Glutaminyl Cyclase Inhibitors as Anti-Alzheimer's Agents Based on Rational Design” (J Med Chem, 2017).
Active and inactive are the calls of the source. No cut-off for these calls is given here.

Tests used:
Mus musculus [1] = species: Mus musculus; conditions: ICR, 25 mg/kg
Mus musculus [2] = experiment: Antialzheimer activity in human amyloid beta (3 to 40) induced acute ICR mouse Alzheimer's disease mouse model assessed as inhibition of amyloid beta (N3pE to 40) formation in brain at 10 mM, icv by sandwich ELISA; assay type: functional
Summary of the method: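 Acute model: male ICR mice, 5 weeks old (25 g, n = 4), anaesthetized and given 5 µg human Aβ3-40 in 5 µL PBS by stereotaxic injection into deep cortex/hippocampus (AP -2.0, ML 1.2, DV 1.0 mm from bregma). Inhibitor given by the same intracerebral route or i.p. Brain extracts taken next day; Aβ N3pE-40 quantified by sandwich ELISA. Percent inhibition is relative to vehicle; one-way ANOVA with Bonferroni.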

[3] = Cytotoxicity against mouse HT22 cells assessed as cell viability at 10 uM after 18 hrs by MTT assay; assay type: cell-based, HT-22; conditions: read-out: Activity
Summary of the method: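 HT-22 mouse hippocampal cells grown in DMEM with 10% FBS at 37 °C, 5% CO2. Cells seeded at 5000/well the day before and exposed to compound at 10 µM for 18 h at 37 °C. MTT added for 3 h, formazan dissolved in DMSO, absorbance read at 570 nm. Viability expressed relative to vehicle control (100%).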

Mus musculus [4] = species: Mus musculus; experiment: animal or person; conditions: ICR, ip, read-out: INH
[5] = biological target: Glutaminyl-peptide cyclotransferase (Mus musculus, UniProt Q9CYK2); experiment: Inhibition of mouse glutaminyl cyclase assessed as reduction in conversion of H-Gln-AMC hydrobromide to pGlu-AMC preincubated with substrate for 10 mins followed by enzyme addition by pGAPase coupled fluorometry
Mus musculus [6] = experiment: Cognition enhancement activity in 5XFAD Alzheimer's disease mouse model assessed as increase in duration of time spent in target quadrant administered intraperitoneally starting from 19 to 34 weeks of age by Morris water maze test; assay type: functional
Summary of the method: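 Male 5XFAD mice (n = 6 vehicle, n = 6 treated) received the compound i.p. from 19 weeks of age for 3 months, housed singly on a 12:12 h light cycle. Morris water maze: four hidden-platform training trials per day for 5 days, scoring escape latency. Probe trial 24 h later with the platform removed, scoring time in the target quadrant.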

[7] = Stability in mouse liver microsomes assessed as compound remaining after 30 mins; assay type: ADME, microsome; conditions: read-out: Stability
Mus musculus [8] = experiment: Toxicity in APP/PS1 transgenic Alzheimer's disease mouse model administered via icv for 3 weeks; conditions: in vivo, icv_or_intrathecal, 504 h

Glutaminyl-peptide cyclotransferase, sequence (Q9CYK2 whole entry): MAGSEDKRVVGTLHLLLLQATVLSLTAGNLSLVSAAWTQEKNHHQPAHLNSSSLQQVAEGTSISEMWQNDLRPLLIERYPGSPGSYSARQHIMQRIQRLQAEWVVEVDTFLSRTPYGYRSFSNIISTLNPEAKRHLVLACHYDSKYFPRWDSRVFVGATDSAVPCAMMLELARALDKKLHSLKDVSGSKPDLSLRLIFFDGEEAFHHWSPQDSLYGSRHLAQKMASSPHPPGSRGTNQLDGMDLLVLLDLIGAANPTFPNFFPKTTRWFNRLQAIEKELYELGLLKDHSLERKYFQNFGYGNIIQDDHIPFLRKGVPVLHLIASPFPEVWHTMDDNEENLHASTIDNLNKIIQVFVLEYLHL

Question: What does the source list for `COc1cc(NC(=S)NCCCn2cncc2C)ccc1OCCCN`?
Answer: inhibition (Mus musculus [1]): inactive; inhibition (INH) (Mus musculus [2]): 64.6%; viability at 18 h, 10 µM [3]: 100%

Question: With `COc1cc(NC(=S)NCCCn2cncc2C)ccc1OCCc1ccnc(N)c1` as the compound, how does the “inhibition (INH)” value (Mus musculus [2]) read?
Answer: 38%

Question: What about the viability at 18 h, 10 µM [3] of the same compound?
Answer: 100%

Question: Which “inhibition (INH)” value (Mus musculus [2]) does the source give for `COc1cc(NC(=S)NCCCn2cncc2C)ccc1OCCCCNc1ncccn1` here?
Answer: 27.3%

Question: And the viability at 18 h, 10 µM [3]?
Answer: 100%

Question: With `COc1cc(NC(=S)NCCCn2cncc2C)ccc1OCCC1CCN(C)CC1` as the compound, how does the “inhibition (INH)” value (Mus musculus [2]) read?
Answer: 18.7%

Question: And the viability at 18 h, 10 µM [3]?
Answer: 100%

Question: Which “inhibition (INH)” value (Mus musculus [2]) does the source give for `COc1cc(NC(=S)NCCCn2cncc2C)ccc1OCCCCN(C)C` here?
Answer: 35.7%

Question: What about the viability at 18 h, 10 µM [3] of the same compound?
Answer: 100%

Question: What does the source list for `COc1cc(NC(=S)NCCCn2cncc2C)ccc1OCCN1CCNCC1`?
Answer: inhibition in vivo at 25 mg/kg (Mus musculus [4]): 3.6%; inhibition (INH) (Mus musculus [2]): 77.2%; viability at 18 h, 10 µM [3]: 100%

Question: Which IC50 [5] does the source give for `COc1ccc(NC(=S)NCCCn2cncc2C)cc1OC` here?
Answer: 21.5 nM

Question: And the inhibition (Mus musculus [1])?
Answer: inactive

Question: And the “inhibition (INH)” value (Mus musculus [2])?
Answer: 41.6%

Question: What about the viability at 18 h, 10 µM [3] of the same compound?
Answer: 100%

Question: What does the source list for `COc1cc(NC(=S)NCCCn2cncc2C)ccc1OCCCCc1ccnc(N)c1`?
Answer: Activity (Mus musculus [6]): Active; IC50 [5]: 12.6 nM; inhibition in vivo at 25 mg/kg (Mus musculus [4]): 54.7%; remaining at 0.5 h [7]: 50%; Activity (Mus musculus [8]): Non-Toxic; inhibition (INH) (Mus musculus [2]): 66.1%; viability at 18 h, 10 µM [3]: 100%

Question: Which results are given for `COc1cc(NC(=S)NCCCn2cncc2C)ccc1OCCCCN1CCNCC1`?
Answer: inhibition (INH) (Mus musculus [2]): 29.2%; viability at 18 h, 10 µM [3]: 100%
